Measured values from publication PMC3325786 (Cancer Research, 2011).
DNP = 2,4-dinitrophenyl quencher group; MCA = fluorogenic coumarin group

Assays:
Taspase1 [1] = molecular target: T1, Taspase1 (Homo sapiens, UniProt Q9H6P5); test: In vitro cleavage of radiolabeled p75MLL reporter by recombinant Taspase1; assay type: biochemical; conditions: for activity against Taspase1 (cleavage of p75MLL): in vitro cleavage assay
T1 sequence (Q9H6P5 1-233 limits assumed): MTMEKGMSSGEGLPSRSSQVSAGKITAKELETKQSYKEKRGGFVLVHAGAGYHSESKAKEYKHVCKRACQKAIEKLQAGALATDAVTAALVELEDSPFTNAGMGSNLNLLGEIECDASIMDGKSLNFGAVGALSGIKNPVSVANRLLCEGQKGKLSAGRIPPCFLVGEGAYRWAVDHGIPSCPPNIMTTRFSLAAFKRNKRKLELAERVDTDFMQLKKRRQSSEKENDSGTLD
T1 sequence (Q9H6P5 234-420 limits assumed): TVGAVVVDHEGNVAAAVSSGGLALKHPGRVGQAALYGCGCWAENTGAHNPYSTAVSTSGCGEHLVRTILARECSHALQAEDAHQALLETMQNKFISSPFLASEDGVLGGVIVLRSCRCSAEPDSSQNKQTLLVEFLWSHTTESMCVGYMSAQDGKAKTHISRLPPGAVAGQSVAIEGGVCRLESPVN

Taspase1 [2] = molecular target: T1, Taspase1; test: FRET-based Taspase1 cleavage assay with FRPR reporter; assay type: biochemical
Caspase8 = Caspase8 (Homo sapiens, UniProt Q14790); test: Caspase8-p22Bid in vitro cleavage assay; assay type: biochemical; conditions: 1 mM compound, 250 ng rCaspase8
Chain of Caspase8 (Q14790 217-374 limits assumed, species assumed): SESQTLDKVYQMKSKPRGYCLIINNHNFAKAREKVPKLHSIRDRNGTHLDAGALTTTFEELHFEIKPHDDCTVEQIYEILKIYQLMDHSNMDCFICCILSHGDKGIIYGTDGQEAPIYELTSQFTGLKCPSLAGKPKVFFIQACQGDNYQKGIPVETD
Chain of Caspase8 (Q14790 385-479 limits assumed, species assumed): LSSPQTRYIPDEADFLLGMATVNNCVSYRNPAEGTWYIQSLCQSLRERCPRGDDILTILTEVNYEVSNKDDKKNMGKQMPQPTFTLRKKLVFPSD

[3] = molecular target: T2, Taspase1 precursor (p50T1α-β) (Homo sapiens, UniProt Q9H6P5); test: Intramolecular autoproteolysis of radiolabeled Taspase1 precursor p50T1α-β; assay type: biochemical; conditions: increasing amounts, 6 hours at 30°C
T2 sequence (Q9H6P5 1-420): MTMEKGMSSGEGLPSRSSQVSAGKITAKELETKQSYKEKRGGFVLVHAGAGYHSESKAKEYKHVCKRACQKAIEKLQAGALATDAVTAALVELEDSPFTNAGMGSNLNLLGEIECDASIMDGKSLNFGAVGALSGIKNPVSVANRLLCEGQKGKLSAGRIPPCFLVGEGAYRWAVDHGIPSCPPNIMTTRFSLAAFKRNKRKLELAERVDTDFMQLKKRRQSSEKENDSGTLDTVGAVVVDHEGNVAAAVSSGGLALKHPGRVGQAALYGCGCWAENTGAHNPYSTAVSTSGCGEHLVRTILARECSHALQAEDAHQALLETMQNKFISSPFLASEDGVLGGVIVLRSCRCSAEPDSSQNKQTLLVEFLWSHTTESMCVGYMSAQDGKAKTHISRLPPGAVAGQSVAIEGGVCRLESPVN
In short: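 Radiolabeled 50 kD Taspase1 precursor (p50T1α-β, 0.5 μl) incubated in cleavage buffer at 30°C for 6 hours with indicated concentrations of test compound. Maturation is scored as autoproteolytic conversion to the 28 kD α and 22 kD β subunits.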

[4] = system: Taspase1−/−;Taspase1 MEFs; test: MTT relative cell number in SV40-transformed MEFs; assay type: cell-based, mouse; conditions: 1uM, 2 days
U251 cells = test: Growth inhibition of NCI60 brain tumor cell lines; assay type: cell-based, human; conditions: NCI DTP GI50 data confirmed by MTT, 2 days
[5] = In vivo toxicity profile after short term tail vein injections; set-up: species or system mouse
MMTV-neu breast cancers = test: MMTV-neu mouse breast cancer model; assay type: in vivo; conditions: every other day, 5 intravenous injections
MMTV-wnt breast cancers = test: MMTV-wnt mouse breast cancer model; assay type: in vivo; conditions: every other day, 5 intravenous injections
U251 xenograft = test: U251 brain tumor xenograft, bioluminescent imaging; assay type: in vivo, mouse; conditions: treated on days 0, 2 and 4; compared to vehicle
In short: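 U251 cells stably expressing firefly luciferase were implanted subcutaneously into the flanks of male NOD-scid IL2Rγ−/− mice aged 6–8 weeks on day −1. Test compound was given at indicated doses on days 0, 2 and 4. Tumor mass was followed by bioluminescence imaging, normalized to 1 at day 0. Mean ± SD of 4 tumors per arm.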

autotaxin = conditions: cited from earlier work
[6] = short term tail vein injections

## O=C(O)Cc1ccc(Oc2ccc(CC(=O)O)cc2)cc1 [NSC74084]
Taspase1 [1]
  activity against Taspase1 (cleavage of p75MLL): no demonstrable activity

## MCA-KISQLDGVDD-DNP ({MCA}-KISQLDGVDD-{DNP}) [FRPR, reference compound]
Taspase1 [2]; read-out: apparent KM, substrate of Taspase1
  Km: 9.06 ± 2.8 µM

## Cc1cc(Cc2ccc3c(c2)OCO3)ccc1OCC(=O)O [NSC352678]
Taspase1 [1]
  activity against Taspase1 (cleavage of p75MLL): no demonstrable activity

## O=[As](O)(O)c1ccc(Cc2ccc([As](=O)(O)O)cc2)cc1 [NSC48300, [4-[(4-arsonophenyl)methyl]phenyl] arsonic acid]
Taspase1 [1]
  IC50: ~7.5 µM
Taspase1 [1]; 5 μM, pre-incubation for extended periods of time
  reversible or irreversible inhibition (extended pre-incubation): reversible
Caspase8
  specificity: Caspase8-mediated cleavage of p22Bid: specifically targeted Taspase1
Taspase1 [2]; non-linear regression of reaction curves
  mode of inhibition: non-competitive
[3]
  impact on Taspase1 autoproteolysis: no impact
[4]
  sensitivity compared to parental Taspase1−/− cell line: increased sensitivity
U251 cells
  sensitivity to treatment in vitro among NCI60 brain tumor cell lines: most sensitive
[5]; complete blood counts
  hemoglobin levels: decrease
  white blood cell counts: decrease
[5]; repetitive tail vein treatment
  injection site damage: fibrotic damages of regional vessels at injection sites
[5]; [6]
  blood chemistry: LDH level: significant decrease
  blood chemistry: electrolytes and kidney functions: certain alterations
  histological examination of major organs: did not reveal any obvious abnormalities
MMTV-neu breast cancers
  growth of MMTV-neu breast cancers: consistently disrupted the growth
MMTV-wnt breast cancers
  growth of MMTV-wnt breast cancers: no effects
U251 xenograft
  tumor growth by bioluminescent imaging: stasis of tumor growth
autotaxin
  lysophospholipase D activity of autotaxin: inhibited

## CC(C)C[C@H](NC(=O)[C@H](Cc1ccccc1)NC(=O)c1cnccn1)B(O)O [Bortezomib, reference compound]
Taspase1 [1]
  activity against Taspase1 (cleavage of p75MLL): no activity

## O=[N+]([O-])c1cccc(NCNc2cccc([N+](=O)[O-])c2)c1 [NSC47905]
Taspase1 [1]
  activity against Taspase1 (cleavage of p75MLL): no demonstrable activity

## O=[As](O)(O)O [arsenic acid, reference compound]
Taspase1 [1]; up to 1 mM, 5 ng rTaspase1, 30 min preincubation
  inhibition of Taspase1 by free arsenic acid: no detectable inhibition

## COc1ccc(C(=O)OCc2ccc3c(c2)OCO3)cc1 [NSC23953]
Taspase1 [1]
  activity against Taspase1 (cleavage of p75MLL): no demonstrable activity
